# Published values of several laboratories.
# Protocols differ between the studies behind these lines.
# Target: Insulin receptor-related protein (INSRR, Homo sapiens, UniProt P14616)
Structure (SMILES),observed,mode,method,concentration,endpoint,result
COc1cc2ncnc(Nc3ccc(Oc4ccccc4)cc3C)c2cc1OC,enzyme activity,inhibitor,,1 µM,inhibition,3%
Cc1ccc(NC(=O)c2ccc(C)c(C(F)(F)F)c2)cc1C#Cc1nn(C2CCC(O)CC2)c2ncnc(N)c12 (stereo not shown),cell-free assay,,,10 µM,remaining signal,107%
COc1cc(Cl)c(C(=O)N[C@@H](CN[C@H]2CC[C@@H](N)CC2)Cc2ccc(C#N)cc2)cc1-c1ccc(CN[C@H](C)c2ccc(C)cc2)o1,enzyme activity,inhibitor,,1 µM,remaining activity,98%
COc1cc(Nc2cnc(C#N)c(O[C@H](C)CN(C)C)n2)ncc1-c1cnn(C)c1,enzyme activity,inhibitor,radiometric,1 µM,remaining activity,103%
COc1cc(-c2cn(C3CCc4c(F)cccc4N(CC(F)(F)F)C3=O)nn2)ccc1-n1cnc(C)c1 (stereo not shown),cell-free assay,,competition with immobilised ligand,1 µM,remaining binding,100%
CC/C(=N\NC(=O)NCc1cccc(O)c1)c1ccc(O)c(C)c1O,enzyme activity,inhibitor,,0.1 µM,inhibition,1.7%
COc1cc2nccc(Oc3ccc(NC(=O)c4c5n(n(-c6ccc(F)cc6)c4=O)CCCC5)cc3)c2cc1OC,enzyme activity,inhibitor,,0.1 µM,inhibition,5%
CCN(CC)c1ccc(C2=NNC(=O)CC2C)cc1[N+](=O)[O-] (stereo not shown),enzyme activity,inhibitor,,10 µM,remaining activity,97%
FC(F)c1nc2ccccc2n1-c1nc(N2CCOCC2)nc(N2CCOCC2)n1,enzyme activity,inhibitor,,10 µM,remaining activity,88%
Cc1cnc(NC2CCOCC2)nc1-n1cnc(C(=O)NC(CN)c2cc(F)cc(Cl)c2)c1 (stereo not shown),enzyme activity,inhibitor,radiometric,1 µM,remaining activity,70%
O=C(O)[C@@H]1[C@@H](Cn2nnc3ccccc3c2=O)CC[C@H]1C(=O)c1ccc(OCCC2CCOCC2)cc1,cell-free assay,,competition with immobilised ligand,1 µM,remaining binding,100%
Cc1ccc(C(=O)NCc2ccsc2)cc1C#Cc1cn(C(C)C)c2ncnc(N)c12,enzyme activity,inhibitor,,1 µM,activity vs control,105%
O=C(Nc1cccnn1)N1CCC(=Cc2cccc(Oc3ccc(C(F)(F)F)cn3)c2)CC1,cell-free assay,,competition with immobilised ligand,1 µM,remaining binding,100%
O=C(Nc1cnn(-c2csc(C(=O)NC3COC3)c2)c1)Nc1ccccc1Cl,enzyme activity,inhibitor,,5 µM,remaining activity,96%
CNC(=O)c1cc(Oc2ccc(NC(=O)Nc3ccc(Cl)c(C(F)(F)F)c3)cc2)ccn1,enzyme activity,inhibitor,,10 µM,inhibition,8%
Cc1sc(C(=O)NC2COC2)cc1-n1cc(NC(=O)Nc2c(F)cccc2Cl)cn1,enzyme activity,inhibitor,,10 µM,remaining activity,71.9%
Cc1cc(NC(=O)c2cccc(S(F)(F)(F)(F)F)c2)cc(-n2ccn3nc(-c4cccnc4)cc23)c1,cell-free assay,,competition with immobilised ligand,1 µM,remaining binding,100%
COc1ccc(COc2ccc(Cc3cnc(N)nc3N)cc2OC)cc1,cell-free assay,,,0.5 µM,remaining signal,99.4%
Nc1nc(NC2CCCCC2)sc1C(=O)c1ccccc1,enzyme activity,inhibitor,,10 µM,remaining activity,25%
Cc1ccc(Nc2nccc(N(C)c3ccc4c(C)n(C)nc4c3)n2)cc1S(N)(=O)=O,enzyme activity,inhibitor,,0.3 µM,inhibition,-22%
CN([C@@H]1CCc2c(CC(=O)O)c3cc(S(C)(=O)=O)ccc3n2C1)S(=O)(=O)c1ccc(F)cc1,cell-free assay,,competition with immobilised ligand,1 µM,remaining binding,100%
CCCOc1ccc(OC)c(F)c1C(=O)c1ccc(C(=O)N[C@@H]2CNC[C@H]2NC(=O)c2ccc3[nH]ncc3c2)cc1,enzyme activity,inhibitor,,10 µM,remaining activity,87%
CC(=O)c1c(NS(C)(=O)=O)c2cc(-c3ccc(Cl)cc3)c(-c3ccc(Cl)cc3Cl)nc2n(C)c1=O,cell-free assay,,competition with immobilised ligand,1 µM,remaining binding,93%
O=C1NC(=O)c2cc(Nc3ccc(F)cc3)c(Nc3ccc(F)cc3)cc21,cell-free assay,,,0.5 µM,remaining signal,111%
CCS(=O)(=O)c1cc2cc(C[C@@](O)(CC(C)(C)c3ccc(F)cc3C(N)=O)C(F)(F)F)[nH]c2cn1,cell-free assay,,competition with immobilised ligand,1 µM,remaining binding,64%
CCN(CC)CCNC(=O)c1c(C)[nH]c(/C=C2\C(=O)Nc3ccc(F)cc32)c1C,enzyme activity,inhibitor,,0.3 µM,inhibition,25%
O=C(N[C@H]1CCCCC/C=C\C2C[C@@]2(C(=O)O)NC(=O)[C@@H]2C[C@@H](Oc3ccncc3)CN2C1=O)OC1CCCC1 (stereo partly shown),binding,,competition with immobilised ligand,1 µM,remaining binding,100%
CC(C)(C)c1nc(-c2cccc(NS(=O)(=O)c3c(F)cccc3F)c2F)c(-c2ccnc(N)n2)s1,enzyme activity,inhibitor,radiometric,1 µM,remaining activity,103%
